Experimental data taken from ChEMBL document CHEMBL1146122, “Neuropeptide Y (NPY) Y4 receptor selective agonists based on NPY(32-36): development of an anorectic Y4 receptor selective agonist with picomolar affinity” (J Med Chem, 2006).
pEC50, pKi: −log10 of the molar value. Positions of bridges follow the written chain, without caps; N, C: chain ends. Non-standard residues stand in square brackets, D forms with d. Residues, ends and D or L forms follow the SMILES beside them. Chains are numbered I, II in the order given. Nva = CCC[C@H](N)C(=O)O

How the values were obtained:
[1] = target: T1, Neuropeptide Y receptor type 1 (Homo sapiens, UniProt P25929); assay: Agonist activity at human NPY1 receptor in CHO cells by inhibition of forskolin-stimulated cAMP synthesis; type: functional, cell-based
T1 sequence (P25929 whole entry): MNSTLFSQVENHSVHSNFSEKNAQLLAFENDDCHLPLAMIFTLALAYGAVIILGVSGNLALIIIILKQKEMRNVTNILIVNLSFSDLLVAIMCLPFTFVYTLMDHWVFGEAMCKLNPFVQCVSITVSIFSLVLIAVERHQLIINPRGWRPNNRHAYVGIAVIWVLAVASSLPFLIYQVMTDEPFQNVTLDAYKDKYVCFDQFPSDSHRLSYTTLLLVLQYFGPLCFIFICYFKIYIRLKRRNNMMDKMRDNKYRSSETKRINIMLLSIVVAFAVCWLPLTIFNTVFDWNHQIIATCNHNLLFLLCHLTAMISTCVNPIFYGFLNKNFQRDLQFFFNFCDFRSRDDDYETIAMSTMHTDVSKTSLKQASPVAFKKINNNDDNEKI

[2] = target: T2, Neuropeptide Y receptor type 4 (Homo sapiens, UniProt P50391); assay: Displacement of [125I]hPP from human NPY4 receptor expressed in CHO cells; type: cell-based
T2 sequence (P50391 whole entry): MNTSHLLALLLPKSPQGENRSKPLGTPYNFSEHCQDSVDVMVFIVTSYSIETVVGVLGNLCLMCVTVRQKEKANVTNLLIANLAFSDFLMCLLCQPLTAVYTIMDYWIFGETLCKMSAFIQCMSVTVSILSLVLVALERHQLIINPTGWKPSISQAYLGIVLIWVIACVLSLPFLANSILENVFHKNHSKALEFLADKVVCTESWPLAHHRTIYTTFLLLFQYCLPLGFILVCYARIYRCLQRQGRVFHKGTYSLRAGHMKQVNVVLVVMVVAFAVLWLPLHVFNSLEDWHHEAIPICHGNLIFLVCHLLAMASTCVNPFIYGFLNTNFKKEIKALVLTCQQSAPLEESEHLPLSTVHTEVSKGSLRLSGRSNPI
In short: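 Y4 binding used membranes from CHO cells stably expressing cloned human Y4, with 125I-PP as radioligand. Competing peptides were tested over a range of concentrations in 50 mM HEPES pH 7.3, 0.1% BSA, 2.5 mM CaCl2 and 1 mM MgCl2 for 90 min at room temperature. Separation was by filtration and γ-counting. Nonspecific binding was taken with 1 µM PP. Duplicate points, three experiments, nonlinear regression.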

[3] = target: T1, Neuropeptide Y receptor type 1; assay: Displacement of […] from human NPY1 receptor expressed in CHO cells; type: cell-based
In short: (§1)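 Competition binding on membranes (5-10 µg protein) from CHO cells stably expressing human Y1, Y2 or rat-human hybrid Y5 receptors. Radioligand 0.2 nM 125I-PYY, incubated with a range of peptide concentrations in 50 mM HEPES pH 7.3, 0.1% BSA, 2.5 mM CaCl2 and 1 mM MgCl2 for 90 min at room temperature. Bound ligand separated on PEI-treated glass fibre filters, washed with PBS and γ-counted. 1 µM NPY defined nonspecific binding. Duplicate points, three experiments, nonlinear regression.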

[4] = target: T3, Neuropeptide Y receptor type 2 (Homo sapiens, UniProt P49146); assay: Displacement of […] from human NPY2 receptor expressed in CHO cells; type: cell-based; in short: as §1
T3 sequence (P49146 whole entry): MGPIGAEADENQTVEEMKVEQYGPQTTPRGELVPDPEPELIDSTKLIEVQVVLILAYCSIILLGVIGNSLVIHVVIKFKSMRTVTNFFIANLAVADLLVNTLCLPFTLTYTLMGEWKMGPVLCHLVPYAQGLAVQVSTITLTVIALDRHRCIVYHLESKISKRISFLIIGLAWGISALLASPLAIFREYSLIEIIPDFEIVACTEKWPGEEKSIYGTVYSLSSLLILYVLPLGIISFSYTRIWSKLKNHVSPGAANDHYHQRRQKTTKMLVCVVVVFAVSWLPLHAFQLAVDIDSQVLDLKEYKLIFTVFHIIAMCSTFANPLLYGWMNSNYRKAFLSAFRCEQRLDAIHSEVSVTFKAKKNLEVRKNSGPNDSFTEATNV

[5] = Displacement of […] from rat-human hybrid NPY5 receptor expressed in CHO cells; type: cell-based; in short: as §1
[6] = target: T2, Neuropeptide Y receptor type 4; assay: Agonist activity at human NPY4 receptor in CHO cells by inhibition of forskolin-stimulated cAMP synthesis
Homo sapiens [7] = species: Homo sapiens; assay: Selectivity for human NPY4 over NPY1 receptor
Homo sapiens [8] = species: Homo sapiens; assay: Selectivity for human NPY4 over NPY2 receptor
[9] = Selectivity for human NPY4 over rat-human hybrid NPY5 receptor
[10] = target: T4, Neuropeptide Y receptor type 1 (Homo sapiens) (UniProt P25929); assay: Antagonist activity against human NPY1 receptor in CHO cells by inhibition of forskolin-stimulated cAMP synthesis; type: functional, cell-based
T4 sequence (whole entry): T1 sequence (P25929 whole entry)

pEC50 [1]	pKi [2]	pKi [3]	pKi [4]	pEC50 [6]	Selectivity ratio (Homo sapiens [7])	Selectivity ratio (Homo sapiens [8])	Selectivity ratio [9]	Kb [10] [nM]	Structure (SMILES)	pKi [5]
6.62	10.30	8.12	6.05	7.83					CC(C)C[C@H](NC(=O)[C@H](CCCN=C(N)N)NC(=O)[C@H](Cc1ccc(O)cc1)NC(=O)[C@@H](N)CCCC[C@H](N)C(=O)N[C@@H](Cc1ccc(O)cc1)C(=O)N[C@@H](CCCN=C(N)N)C(=O)N[C@@H](CC(C)C)C(=O)N[C@@H](CCCN=C(N)N)C(=O)N[C@@H](Cc1ccc(O)cc1)C(N)=O)C(=O)N[C@@H](CCCN=C(N)N)C(=O)N[C@@H](Cc1ccc(O)cc1)C(N)=O	< 6.00
					20	100	30		CCC[C@H](NC(=O)[C@H](CCCN=C(N)N)NC(=O)[C@H](Cc1c[nH]c2ccccc12)NC(=O)[C@@H](N)CCCC[C@H](N)C(=O)N[C@@H](Cc1c[nH]c2ccccc12)C(=O)N[C@@H](CCCN=C(N)N)C(=O)N[C@@H](CCC)C(=O)N[C@@H](CCCN=C(N)N)C(=O)N[C@@H](Cc1ccc(O)cc1)C(N)=O)C(=O)N[C@@H](CCCN=C(N)N)C(=O)N[C@@H](Cc1ccc(O)cc1)C(N)=O (stereo in doubt; 4A) [listing 1 of 2 here]	
	8.39	7.05	6.41	6.37					CCC[C@H](NC(=O)[C@H](CCCN=C(N)N)NC(=O)[C@H](Cc1c[nH]c2ccccc12)NC(=O)[C@@H](N)CCCC[C@H](N)C(=O)N[C@@H](Cc1c[nH]c2ccccc12)C(=O)N[C@@H](CCCN=C(N)N)C(=O)N[C@@H](CCC)C(=O)N[C@@H](CCCN=C(N)N)C(=O)N[C@@H](Cc1ccc(O)cc1)C(N)=O)C(=O)N[C@@H](CCCN=C(N)N)C(=O)N[C@@H](Cc1ccc(O)cc1)C(N)=O (stereo in doubt; 4A) [listing 2 of 2 here]	6.92
	8.38	6.85	6.44	6.34	34	85	78		CCC[C@H](NC(=O)[C@H](CCCN=C(N)N)NC(=O)[C@H](Cc1c[nH]c2ccccc12)NC(=O)[C@@H](N)CC[C@H](N)C(=O)N[C@@H](Cc1c[nH]c2ccccc12)C(=O)N[C@@H](CCCN=C(N)N)C(=O)N[C@@H](CCC)C(=O)N[C@@H](CCCN=C(N)N)C(=O)N[C@@H](Cc1ccc(O)cc1)C(N)=O)C(=O)N[C@@H](CCCN=C(N)N)C(=O)N[C@@H](Cc1ccc(O)cc1)C(N)=O	6.48
	8.39	6.85	6.59	6.66					CCC[C@H](NC(=O)[C@H](CCCN=C(N)N)NC(=O)[C@H](Cc1c[nH]c2ccccc12)NC(=O)[C@@H](N)CCC[C@H](N)C(=O)N[C@@H](Cc1c[nH]c2ccccc12)C(=O)N[C@@H](CCCN=C(N)N)C(=O)N[C@@H](CCC)C(=O)N[C@@H](CCCN=C(N)N)C(=O)N[C@@H](Cc1ccc(O)cc1)C(N)=O)C(=O)N[C@@H](CCCN=C(N)N)C(=O)N[C@@H](Cc1ccc(O)cc1)C(N)=O (stereo in doubt; 2B) [listing 1 of 2 here]	5.64
					40	270	140		CCC[C@H](NC(=O)[C@H](CCCN=C(N)N)NC(=O)[C@H](Cc1c[nH]c2ccccc12)NC(=O)[C@@H](N)CCCC[C@H](N)C(=O)N[C@@H](Cc1c[nH]c2ccccc12)C(=O)N[C@@H](CCCN=C(N)N)C(=O)N[C@@H](CCC)C(=O)N[C@@H](CCCN=C(N)N)C(=O)N[C@@H](Cc1ccc(O)cc1)C(N)=O)C(=O)N[C@@H](CCCN=C(N)N)C(=O)N[C@@H](Cc1ccc(O)cc1)C(N)=O (stereo in doubt; 4B) [listing 1 of 2 here]	
	8.28	6.66	5.98	6.54	50	200	50	320	CCC[C@H](NC(=O)[C@H](CCCN=C(N)N)NC(=O)[C@H](Cc1c[nH]c2ccccc12)NC(=O)[C@H](Cc1ccc(O)cc1)NC(=O)[C@H](CCCN=C(N)N)NC(=O)[C@H](CCC)NC(=O)[C@H](CCCN=C(N)N)NC(=O)[C@@H](N)Cc1c[nH]c2ccccc12)C(=O)N[C@@H](CCCN=C(N)N)C(=O)N[C@@H](Cc1ccc(O)cc1)C(N)=O (H-WR[Nva]RYWR[Nva]RY-NH2)	6.60
					40	60	550		CCC[C@H](NC(=O)[C@H](CCCN=C(N)N)NC(=O)[C@H](Cc1c[nH]c2ccccc12)NC(=O)[C@@H](N)CCC[C@H](N)C(=O)N[C@@H](Cc1c[nH]c2ccccc12)C(=O)N[C@@H](CCCN=C(N)N)C(=O)N[C@@H](CCC)C(=O)N[C@@H](CCCN=C(N)N)C(=O)N[C@@H](Cc1ccc(O)cc1)C(N)=O)C(=O)N[C@@H](CCCN=C(N)N)C(=O)N[C@@H](Cc1ccc(O)cc1)C(N)=O (stereo in doubt; 2B) [listing 2 of 2 here]	
					10	110	30	1730	CCC[C@H](NC(=O)[C@H](CCCN=C(N)N)NC(=O)[C@H](Cc1c[nH]c2ccccc12)NC(=O)[C@@H](N)CSSC[C@H](N)C(=O)N[C@@H](Cc1c[nH]c2ccccc12)C(=O)N[C@@H](CCCN=C(N)N)C(=O)N[C@@H](CCC)C(=O)N[C@@H](CCCN=C(N)N)C(=O)N[C@@H](Cc1ccc(O)cc1)C(N)=O)C(=O)N[C@@H](CCCN=C(N)N)C(=O)N[C@@H](Cc1ccc(O)cc1)C(N)=O (I: H-CWR[Nva]RY-NH2 / II: H-CWR[Nva]RY-NH2; disulfide I:1-II:1)	6.11
	8.37	6.92	6.51	6.70					CCC[C@H](NC(=O)[C@H](CCCN=C(N)N)NC(=O)[C@H](Cc1c[nH]c2ccccc12)NC(=O)[C@@H](N)CCC[C@H](N)C(=O)N[C@@H](Cc1c[nH]c2ccccc12)C(=O)N[C@@H](CCCN=C(N)N)C(=O)N[C@@H](CCC)C(=O)N[C@@H](CCCN=C(N)N)C(=O)N[C@@H](Cc1ccc(O)cc1)C(N)=O)C(=O)N[C@@H](CCCN=C(N)N)C(=O)N[C@@H](Cc1ccc(O)cc1)C(N)=O (stereo in doubt; 2A) [listing 1 of 2 here]	5.67
	7.52	6.47	< 5.52	6.24					CCC[C@H](NC(=O)[C@H](CCCNC(=N)N)NC(=O)[C@H](Cc1c[nH]c2ccccc12)NC(=O)[C@@H](N)CSSC[C@H](N)C(=O)N[C@@H](Cc1c[nH]c2ccccc12)C(=O)N[C@@H](CCCNC(=N)N)C(=O)N[C@@H](CCC)C(=O)N[C@@H](CCCNC(=N)N)C(=O)N[C@@H](Cc1ccc(O)cc1)C(N)=O)C(=O)N[C@@H](CCCNC(=N)N)C(=O)N[C@@H](Cc1ccc(O)cc1)C(N)=O (I: H-CWR[Nva]RY-NH2 / II: H-CWR[Nva]RY-NH2; disulfide I:1-II:1)	
					30	70	500		CCC[C@H](NC(=O)[C@H](CCCN=C(N)N)NC(=O)[C@H](Cc1c[nH]c2ccccc12)NC(=O)[C@@H](N)CCC[C@H](N)C(=O)N[C@@H](Cc1c[nH]c2ccccc12)C(=O)N[C@@H](CCCN=C(N)N)C(=O)N[C@@H](CCC)C(=O)N[C@@H](CCCN=C(N)N)C(=O)N[C@@H](Cc1ccc(O)cc1)C(N)=O)C(=O)N[C@@H](CCCN=C(N)N)C(=O)N[C@@H](Cc1ccc(O)cc1)C(N)=O (stereo in doubt; 2A) [listing 2 of 2 here]	
5.85	8.70	7.10	6.28	6.43					CCC[C@H](NC(=O)[C@H](CCCN=C(N)N)NC(=O)[C@H](Cc1c[nH]c2ccccc12)NC(=O)[C@@H](N)CCCC[C@H](N)C(=O)N[C@@H](Cc1c[nH]c2ccccc12)C(=O)N[C@@H](CCCN=C(N)N)C(=O)N[C@@H](CCC)C(=O)N[C@@H](CCCN=C(N)N)C(=O)N[C@@H](Cc1ccc(O)cc1)C(N)=O)C(=O)N[C@@H](CCCN=C(N)N)C(=O)N[C@@H](Cc1ccc(O)cc1)C(N)=O (stereo in doubt; 4B) [listing 2 of 2 here]	6.55
